Experimental data pooled from the literature.
Each line is one published result; the experiments were not run side by side.
Target: MAP kinase-interacting serine/threonine-protein kinase 1 (MKNK1, Homo sapiens, UniProt Q9BUB5)

Structure (SMILES) | observed | method | tested at | remaining binding [%]
CN(C)c1nccc(-c2cnn3ncccc23)n1 | binding | – | 1 µM | 100
C[C@@H]1CN(c2ccc3ncc(-c4ccc5[nH]nc(C6CC6)c5c4)n3n2)C[C@H](C)O1 | binding | competition with immobilised ligand | 50 nM | 92
O=C(c1ccc(Nc2nccc(-c3cc4ccccc4s3)n2)cc1)N1CCC(N2CCCC2)CC1 | binding | competition with immobilised ligand | 1 µM | 18
CN(C)c1nccc(-c2cnc3ncccn23)n1 | binding | – | 1 µM | 67
COc1cnc(Nc2cccc(S(N)(=O)=O)c2)nc1N1CCN(c2ccccc2)CC1 | binding | competition with immobilised ligand | 1 µM | 83
COc1ncc2cc3ccccc3nc2c1C#N | cell-free assay | competition with immobilised ligand | 5 µM | 96
CO[C@@H](C)c1c(Nc2ccc([C@H](N(C)C(=O)C3CCS(=O)(=O)CC3)C(F)(F)F)cc2)cnc2cc(Cl)nn12 | cell-free assay | competition with immobilised ligand | 1 µM | 100
CN(c1nccc(-c2cnn3ncccc23)n1)C1CC1 | binding | – | 1 µM | 98
CS(=O)(=O)c1cc(C2(NC(=O)c3cncc4c3cnn4-c3ccc(F)cc3)CC2)ccn1 | cell-free assay | competition with immobilised ligand | 1 µM | 47
C[C@@H](c1ccc(-n2cnc3c(N)ncnc32)cc1)N1CCc2nn(C)c(Cc3ccccc3)c2C1=O | binding | competition with immobilised ligand | 0.1 µM | 58
Cc1cc(C)c(-n2ccn3nc(-c4cccnc4)cc23)cc1NC(=O)c1cc(C#N)cc(S(F)(F)(F)(F)F)c1 | cell-free assay | competition with immobilised ligand | 0.1 µM | 83.8
CC1CCCN1c1nccc(-c2cnn3ncccc23)n1 (stereo not shown) | binding | – | 1 µM | 89
c1cncc(-c2cccc(Nc3nccc(NC4CCCCC4)n3)c2)c1 | binding | competition with immobilised ligand | 10 µM | 89
COc1ccnn2ncc(-c3ccnc(N(C)C)n3)c12 | binding | – | 1 µM | 95
O=C(Nc1c[nH]nc1C(=O)NC1CCNCC1)c1cc(F)cc(F)c1 | binding | competition with immobilised ligand | 1 µM | 100
CN(c1ccnc(CNc2nc(Nc3ccc4c(c3)CC(=O)N4)ncc2C(F)(F)F)n1)S(C)(=O)=O | cell-free assay | competition with immobilised ligand | 1 µM | 45
C=CC(=O)N1CCC(C(=O)NCC(=O)N2CCN(c3nc(-c4cnc(N)nc4C(F)F)nc(N4CCOCC4)n3)CC2)CC1 | binding | competition with immobilised ligand | 1 µM | 83
C[C@@H]1CCN(c2nccc(-c3cnn4ncccc34)n2)C1 | binding | – | 1 µM | 74
O=C(c1ccc(Nc2ncc(Cl)c(-c3ccc(Cl)s3)n2)cc1)N1CCC(N2CCCC2)CC1 | binding | competition with immobilised ligand | 1 µM | 45
CNC(=O)Nc1ccc2c(c1)[C@@]1(CC2)OC(=O)N(CC(=O)N(Cc2ccc(F)cc2)[C@@H](C)C(F)(F)F)C1=O | cell-free assay | competition with immobilised ligand | 1 µM | 94
O=C(c1ccc(Nc2ncc(Cl)c(-c3cc4ccccc4s3)n2)cc1)N1CCC(N2CCCC2)CC1 | binding | competition with immobilised ligand | 1 µM | 24
CSc1cccnc1N1CCN(Cc2nc3ccccc3[nH]2)CC1 | cell-free assay | competition with immobilised ligand | 1 µM | 98
N[C@@H]1CCN(c2nccc(-c3cnn4ncccc34)n2)C1 | binding | – | 1 µM | 68
NS(=O)(=O)c1cc(NC(=O)Cc2ccccc2)ccc1Oc1cccc(Cl)c1 | cell-free assay | competition with immobilised ligand | 1 µM | 79
CC(C)(C)c1ccc(-c2nc(CBr)nn2-c2cccc(O)c2)cc1 | cell-free assay | competition with immobilised ligand | 10 µM | 57
